Drawing on ChEMBL document CHEMBL2380235, “Discovery of N-{4-[(3-hydroxyphenyl)-3-methylpiperazin-1-yl]methyl-2-methylpropyl}-4-phenoxybenzamide analogues as selective kappa opioid receptor antagonists” (J Med Chem, 2013), this text covers Activity, Ratio Ke and Ke for 26 compounds.

The target of assay [1] is Kappa-type opioid receptor (Homo sapiens) (UniProt P41145). The assay is described as follows: Intrinsic activity at human kappa opioid receptor expressed in CHO cells at 10 uM by [35S]GTPgammaS binding assay. The format is functional, cell-based. A general note: Binding of GTPγS marks nucleotide exchange on a G protein.
Chain of Kappa-type opioid receptor (Homo sapiens) (P41145 whole entry): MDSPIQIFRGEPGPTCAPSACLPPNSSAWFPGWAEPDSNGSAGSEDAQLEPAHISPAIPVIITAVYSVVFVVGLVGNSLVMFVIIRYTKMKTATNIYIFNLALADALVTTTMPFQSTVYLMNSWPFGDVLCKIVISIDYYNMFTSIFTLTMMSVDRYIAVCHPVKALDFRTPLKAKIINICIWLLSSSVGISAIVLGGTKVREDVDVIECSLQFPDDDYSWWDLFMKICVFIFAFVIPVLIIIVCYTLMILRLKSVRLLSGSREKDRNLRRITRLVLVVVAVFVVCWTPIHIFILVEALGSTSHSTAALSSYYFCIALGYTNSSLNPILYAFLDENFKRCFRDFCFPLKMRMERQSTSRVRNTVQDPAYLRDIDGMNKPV
For assay [2], the target named is Delta-type opioid receptor (Homo sapiens) (UniProt P41143). The assay can be described thus: Intrinsic activity at human delta opioid receptor expressed in CHO cells at 10 uM by [35S]GTPgammaS binding assay. Type of assay: functional, cell-based.
Chain of Delta-type opioid receptor (Homo sapiens) (P41143 whole entry): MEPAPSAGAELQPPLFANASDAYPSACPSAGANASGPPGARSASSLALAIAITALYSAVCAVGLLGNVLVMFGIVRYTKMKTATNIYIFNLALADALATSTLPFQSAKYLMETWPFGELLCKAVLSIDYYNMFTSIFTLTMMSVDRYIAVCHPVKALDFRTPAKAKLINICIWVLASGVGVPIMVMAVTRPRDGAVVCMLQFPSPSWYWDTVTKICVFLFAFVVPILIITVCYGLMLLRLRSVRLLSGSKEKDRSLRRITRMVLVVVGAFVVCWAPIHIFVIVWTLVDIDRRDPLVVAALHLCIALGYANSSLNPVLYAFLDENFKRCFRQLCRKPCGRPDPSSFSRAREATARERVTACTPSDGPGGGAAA
For assay [3], the species on record is Homo sapiens. The assay is described as follows: Selectivity ratio of Ke for human delta opioid receptor to Ke for human kappa opioid receptor.
The species named for assay [4] is Homo sapiens. The assay is described as follows: Selectivity ratio of Ke for human mu opioid receptor to Ke for human kappa opioid receptor.
Assay [5] addresses Kappa-type opioid receptor (Homo sapiens) (UniProt P41145). The assay is described as follows: Antagonist activity at human kappa opioid receptor expressed in CHO cells assessed as inhibition of U69,593-stimulated [35S]GTPgammaS binding. The format is functional, cell-based. Put shortly: (§1)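 Agonist concentration-response curves (eight concentrations, duplicate) were run with or without a single test-compound concentration. Ke = [L]/(DR−1), where [L] is the test-compound concentration and DR is the ratio of agonist EC50 with versus without compound. At least two test-compound concentrations were used, chosen to shift agonist EC50 rightward at least four-fold while keeping a clear upper asymptote.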

The target of assay [6] is Delta-type opioid receptor (Homo sapiens) (UniProt P41143). The assay can be described thus: Antagonist activity at human delta opioid receptor expressed in CHO cells assessed as inhibition of DPDPE-stimulated [35S]GTPgammaS binding. The format is functional, cell-based. The procedure, abridged: as §1
For assay [7], the target named is Mu-type opioid receptor (Homo sapiens) (UniProt P35372). The conditions noted are these: CHO.
Chain of Mu-type opioid receptor (Homo sapiens) (P35372 whole entry): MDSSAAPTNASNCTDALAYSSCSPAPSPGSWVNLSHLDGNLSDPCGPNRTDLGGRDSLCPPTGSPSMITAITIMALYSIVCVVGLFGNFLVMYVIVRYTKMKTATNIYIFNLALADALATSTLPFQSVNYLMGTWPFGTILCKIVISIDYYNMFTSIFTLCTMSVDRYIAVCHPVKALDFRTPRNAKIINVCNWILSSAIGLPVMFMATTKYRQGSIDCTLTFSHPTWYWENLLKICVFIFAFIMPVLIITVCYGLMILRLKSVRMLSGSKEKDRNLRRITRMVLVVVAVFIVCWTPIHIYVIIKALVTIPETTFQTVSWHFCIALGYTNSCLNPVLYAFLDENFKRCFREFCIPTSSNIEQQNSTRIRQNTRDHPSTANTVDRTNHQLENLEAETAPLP

Active and inactive are the calls of the source. The calls are words filed in the database; no cut-off is given here.

Take `Cc1ccc(O)c(Oc2ccc(C(=O)N[C@H](CN3CCN(c4cccc(O)c4)[C@@H](C)C3)C(C)C)cc2)c1`: the outcome in assay [1] and in assay [2] was inactive.

With `Cc1cc(C(=O)N[C@H](CN2CCN(c3cccc(O)c3)[C@@H](C)C2)C(C)C)ccc1Oc1ccccc1`, the Ratio Ke in the assay filed under Homo sapiens [3] stood at 691; in the assay filed under Homo sapiens [4], 24. The Ke in assay [5] was determined as 0.63 nM; in assay [6], 435 nM; in assay [7], 15 nM. The outcome in assay [1] and in assay [2] was inactive.

Turning to `COc1cc(C(=O)N[C@H](CN2CCN(c3cccc(O)c3)[C@@H](C)C2)C(C)C)ccc1Oc1ccccc1O`, the Ratio Ke in the assay filed under Homo sapiens [3] was found to be 7; in the assay filed under Homo sapiens [4], 5. Also, the Ke in assay [5] came to 16.3 nM; in assay [7], 74 nM. In addition, the result in assay [1] and in assay [2] was inactive.

`CC(C)[C@@H](CN1CCN(c2cccc(O)c2)[C@@H](C)C1)NC(=O)c1ccc(Oc2cccc(C(F)(F)F)c2)cc1`: the Ratio Ke in the assay filed under Homo sapiens [3] is 45; in the assay listed under Homo sapiens [4], 18. For the same compound, the Ke in assay [5] turned out to be 1.2 nM; in assay [6], 54 nM; in assay [7], 21 nM. Moreover, the outcome in assay [1] and in assay [2] was inactive.

Regarding `Cc1ccc(O)c(Oc2ccc(C(=O)N[C@H](CN3CCN(c4cccc(O)c4)[C@@H](C)C3)C(C)C)cc2Cl)c1`, the Ratio Ke in the assay listed under Homo sapiens [3] worked out at 5; in the assay listed under Homo sapiens [4], 3. The results for the Ke in assay [5], in assay [6] and in assay [7] were 3 nM, 15 nM and 8.2 nM, respectively. Also, the result in assay [1] and in assay [2] was inactive.

For the compound `CC(C)[C@@H](CN1CCN(c2cccc(O)c2)[C@@H](C)C1)NC(=O)c1ccc(Oc2ccc(O)cc2)cc1`, the Ratio Ke in the assay listed under Homo sapiens [3] is 197; in the assay filed under Homo sapiens [4], 8. Moreover, the Ke in assay [5] is 8.6 nM; in assay [6], 1700 nM; in assay [7], 71 nM. Besides, the result in assay [1] and in assay [2] was inactive.

In the case of `CC(C)[C@@H](CN1CCN(c2cccc(O)c2)[C@H](C)C1)NC(=O)[C@H]1Cc2ccc(O)cc2CN1`, the Ke in assay [6] is 1550 nM; in assay [7], 49.4 nM. The result in assay [1] and in assay [2] was inactive.

Turning to `COc1cc(C(=O)N[C@H](CN2CCN(c3cccc(O)c3)[C@@H](C)C2)C(C)C)ccc1Oc1cccc(C)c1`, the Ratio Ke is 372 in the assay listed under Homo sapiens [3] and 140 in the assay listed under Homo sapiens [4]. For the same compound, the Ke in assay [5] was 0.25 nM; in assay [6] it was 93 nM; in assay [7], 35.1 nM. The result in assay [1] and in assay [2] was inactive.

On to `CC(C)[C@@H](CN1CCN(c2cccc(O)c2)[C@@H](C)C1)NC(=O)c1ccc(Oc2ccccc2)nc1`, for which the Ratio Ke in the assay listed under Homo sapiens [3] is 1120; in the assay listed under Homo sapiens [4], 38. The Ke came out at 1.6 nM in assay [5], 1790 nM in assay [6] and 60 nM in assay [7]. Besides, the outcome in assay [1] and in assay [2] was inactive.

On to `CC(C)[C@@H](CN1CCN(c2cccc(O)c2)[C@@H](C)C1)NC(=O)c1ccc(Oc2cccc(Br)c2)cc1`, for which the Ratio Ke in the assay filed under Homo sapiens [3] came out at 88; in the assay listed under Homo sapiens [4], 35. Moreover, the Ke was found to be 0.48 nM in assay [5], 42 nM in assay [6] and 17 nM in assay [7]. Moreover, the outcome in assay [1] and in assay [2] was inactive.

Consider `COc1ccc(C(=O)N[C@H](CN2CCN(c3cccc(O)c3)[C@@H](C)C2)C(C)C)cc1OC`, for which the Ratio Ke in the assay filed under Homo sapiens [4] was 4. For the same compound, the Ke in assay [5] is 81.7 nM. The result in assay [2] was inactive.

`CC(C)[C@@H](CN1CCN(c2cccc(O)c2)[C@@H](C)C1)NC(=O)c1ccc(Oc2ccccc2O)c(Cl)c1`: the Ratio Ke in the assay listed under Homo sapiens [3] turned out to be 42; in the assay filed under Homo sapiens [4] it was 7. In addition, the Ke in assay [5] is 5 nM. Also, the result in assay [1] and in assay [2] was inactive.

With `COc1ccccc1Oc1ccc(C(=O)N[C@H](CN2CCN(c3cccc(O)c3)[C@@H](C)C2)C(C)C)cc1`, the figures for the Ratio Ke in the assay filed under Homo sapiens [3] and in the assay filed under Homo sapiens [4] were 155 and 23, respectively. Further, the Ke stood at 5.6 nM in assay [5], 869 nM in assay [6] and 127 nM in assay [7]. Also, the outcome in assay [1] and in assay [2] was inactive.

`COc1cccc(Oc2ccc(C(=O)N[C@H](CN3CCN(c4cccc(O)c4)[C@@H](C)C3)C(C)C)cc2)c1`: the Ratio Ke in the assay filed under Homo sapiens [3] amounted to 2380; in the assay filed under Homo sapiens [4], 52. The Ke in assay [5] is 0.63 nM; in assay [6], 1500 nM; in assay [7] it was 33 nM. For the same compound, the outcome in assay [1] and in assay [2] was inactive.

Regarding `Cc1cccc(Oc2ccc(C(=O)N[C@H](CN3CCN(c4cccc(O)c4)[C@@H](C)C3)C(C)C)cc2Cl)c1`, the Ratio Ke in the assay filed under Homo sapiens [3] stood at 3790; in the assay listed under Homo sapiens [4] it was 148. The Ke in assay [5] is 0.29 nM; in assay [6], 1100 nM; in assay [7], 43 nM. The outcome in assay [1] and in assay [2] was inactive.

With `CC(C)[C@@H](CN1CCN(c2cccc(O)c2)[C@@H](C)C1)NC(=O)c1ccc(Oc2cccc(F)c2)cc1`, the Ratio Ke in the assay listed under Homo sapiens [3] worked out at 117; in the assay filed under Homo sapiens [4], 20. Besides, the Ke came to 1.48 nM in assay [5], 173 nM in assay [6] and 30 nM in assay [7]. In addition, the outcome in assay [1] and in assay [2] was inactive.

Regarding `Cc1ccc(Oc2ccc(C(=O)N[C@H](CN3CCN(c4cccc(O)c4)[C@@H](C)C3)C(C)C)cc2)cc1`, the values for the Ratio Ke in the assay listed under Homo sapiens [3] and in the assay filed under Homo sapiens [4] were 272 and 29, respectively. Also, the Ke turned out to be 0.69 nM in assay [5], 188 nM in assay [6] and 20 nM in assay [7]. For the same compound, the result in assay [1] and in assay [2] was inactive.

With `Cc1cccc(Oc2ccc(C(=O)N[C@H](CN3CCN(c4cccc(O)c4)[C@@H](C)C3)C(C)C)cc2)c1O`, the values for the Ratio Ke in the assay listed under Homo sapiens [3] and in the assay filed under Homo sapiens [4] were 272 and 70, respectively. Also, the Ke in assay [5] is 0.34 nM; in assay [6], 93 nM; in assay [7] it was 23.8 nM. Moreover, the outcome in assay [1] and in assay [2] was inactive.

For `COc1cc(C(=O)N[C@H](CN2CCN(c3cccc(O)c3)[C@@H](C)C2)C(C)C)ccc1Oc1cc(C)ccc1O`, the results for the Ratio Ke in the assay listed under Homo sapiens [3] and in the assay listed under Homo sapiens [4] were 19 and 1.6, respectively. For the same compound, the Ke in assay [5] turned out to be 6.2 nM. Moreover, the result in assay [1] and in assay [2] was inactive.

Consider `CC(C)[C@@H](CN1CCN(c2cccc(O)c2)[C@@H](C)C1)NC(=O)c1ccc(Oc2cccc(Cl)c2)cc1`, for which the Ratio Ke in the assay filed under Homo sapiens [3] is 20; in the assay filed under Homo sapiens [4], 43. The Ke in assay [5] came to 0.42 nM; in assay [6], 8.3 nM; in assay [7], 18 nM. Moreover, the result in assay [1] and in assay [2] was inactive.

As to `COc1cc(Oc2cccc(C)c2)ccc1C(=O)N[C@H](CN1CCN(c2cccc(O)c2)[C@@H](C)C1)C(C)C`, the Ratio Ke was 48 in the assay listed under Homo sapiens [3] and 38 in the assay listed under Homo sapiens [4]. Moreover, the Ke was 1.3 nM in assay [5], 63 nM in assay [6] and 49 nM in assay [7]. Moreover, the outcome in assay [1] and in assay [2] was inactive.

With `CC(C)[C@@H](CN1CCN(c2cccc(O)c2)[C@@H](C)C1)NC(=O)[C@H]1Cc2ccc(O)cc2CN1`, the Ke in assay [6] worked out at 1310 nM; in assay [7], 74.2 nM. Moreover, the outcome in assay [1] and in assay [2] was inactive.

With `CC(C)[C@@H](CN1CCN(c2cccc(O)c2)[C@@H](C)C1)NC(=O)c1ccc(Oc2ccccc2F)cc1`, the Ratio Ke is 126 in the assay listed under Homo sapiens [3] and 28 in the assay filed under Homo sapiens [4]. Also, the Ke in assay [5] was 0.76 nM; in assay [6], 96 nM; in assay [7] it was 21.1 nM. For the same compound, the outcome in assay [1] and in assay [2] was inactive.

Consider `COc1ccc(Oc2ccc(C(=O)N[C@H](CN3CCN(c4cccc(O)c4)[C@@H](C)C3)C(C)C)cc2)cc1`, for which the Ratio Ke in the assay filed under Homo sapiens [3] is 2300; in the assay listed under Homo sapiens [4] it was 28. Further, the Ke came out at 0.6 nM in assay [5], 1380 nM in assay [6] and 17 nM in assay [7]. Further, the result in assay [1] and in assay [2] was inactive.

For `Cc1cccc(Oc2ccc(C(=O)N[C@H](CN3CCN(c4cccc(O)c4)[C@@H](C)C3)C(C)C)c(C)c2)c1`, the Ratio Ke in the assay listed under Homo sapiens [3] came out at 22; in the assay filed under Homo sapiens [4], 28. In assay [5], the Ke is 0.65 nM. The outcome in assay [1] and in assay [2] was inactive.

As to `Cc1cccc(Oc2ccc(C(=O)N[C@H](CN3CCN(c4cccc(O)c4)[C@@H](C)C3)C(C)C)c(O)c2)c1`, the results for the Ratio Ke in the assay listed under Homo sapiens [3] and in the assay listed under Homo sapiens [4] were 463 and 63, respectively. Besides, in assay [5], the Ke was found to be 1.9 nM. In addition, the result in assay [1] and in assay [2] was inactive.
